Source: PubChem BioAssay
Most compounds without a hit are left out; they make up all but 1.5% or so of the library.
APJ antag: antagonists of human apelin receptor APJ, primary screen, CHO-K1 cells, beta-arrestin complementation, luminescence | AID 2521, 2010 | inhibition, % at 20 µM | 330,000 compounds, 0.32% hits;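 active means inhibition above about 40% at 20 µM, limit read from the data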;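 further: cells challenged with 10 nM apelin-13 agonist together with compound; plate controls were apelin-13 plus DMSO wells for no effect and DMSO wells lacking apelin-13 for full effect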
Target sequence (P35414 whole entry, looked up): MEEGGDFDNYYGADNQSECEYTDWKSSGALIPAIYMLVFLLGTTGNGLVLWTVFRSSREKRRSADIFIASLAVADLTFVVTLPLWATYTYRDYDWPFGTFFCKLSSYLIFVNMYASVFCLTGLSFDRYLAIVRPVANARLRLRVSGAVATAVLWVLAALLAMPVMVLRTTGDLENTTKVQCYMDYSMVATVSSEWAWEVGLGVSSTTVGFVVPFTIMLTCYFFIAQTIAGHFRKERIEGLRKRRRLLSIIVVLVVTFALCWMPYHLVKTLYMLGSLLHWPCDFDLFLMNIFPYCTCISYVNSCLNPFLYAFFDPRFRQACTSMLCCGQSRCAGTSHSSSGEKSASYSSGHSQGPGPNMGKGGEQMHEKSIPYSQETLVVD
EBI2 antag: EBI2 receptor antagonists, beta-arrestin recruitment, primary screen, cell-based, luminescence, 7a,25-OHC stimulation, uHTS; inhibition, % at 5 µM; AID 651636, 2012; 360,000 compounds, 0.81% hits; 7a,25-OHC stimulated; G-protein coupled receptor 183 (Homo sapiens), P32249; in the data active means inhibition above about 38%;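 further: enzyme fragment complementation signal reports receptor beta-arrestin coupling in cells; 0% = agonist plus DMSO wells and 100% = wells without agonist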
CXCR6 inh: CXCR6 receptor inhibitors, primary screen, cell-based, beta-arrestin, luminescence, CHO-K1 PathHunter, 1536-well; C-X-C chemokine receptor type 6 (Homo sapiens), O00574; inhibition, % at 20 µM; 360,000 compounds, 0.36% hits; AID 602244, 2012; in the data active means inhibition above about 34%, passing the limit was not always enough;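 further: antagonist mode with CXCL16 agonist at 10 nM final; 0% = 10 nM CXCL16 with DMSO and 100% = unstimulated wells without agonist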
APJ ag: agonists of human apelin receptor APJ, primary screen, CHO-K1 cells, PathHunter beta-arrestin, luminescence; 0% DMSO wells, 100% apelin; activation, % at 20 µM; AID 2520, 2010; 330,000 compounds, 0.11% hits;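 active means activation more than six SD over the plate average, tested at 20 µM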;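 further: 0% = DMSO alone and 100% = apelin-13 at 10 nM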
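Assay system – PathHunter CHO-K1 APJ (AGTRL-1) beta-arrestin reporter cells · Compound – one dose, 20 µM compound, 1% DMSO · Timing – compound 90 min 25 °C, reagent 1 h · Measured by – luminescence from split beta-galactosidase complementation, Galacton Star/Emerald II substrate · Measure – beta-arrestin recruitment to APJ as agonist activity, luminescent signal · Benchmarks – DMSO vs Apelin-13 10 nM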
CCR6 antag: CCR6 receptor antagonists, primary screen, cell-based, CHO-K1, luminescence, beta-arrestin, uHTS. CHO-K1 CCR6 PathHunter beta-arrestin, CCL20-stimulated. inhibition, % at 20 µM. 340,000 compounds, 0.49% hits. AID 493098, 2011;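 active means compounds whose inhibition of the agonist-driven luminescence signal at 20 µM reaches about 50%, limit read from the data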;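 further: cells stimulated with CCL20 at 14 nM final; plate controls were DMSO with CCL20 for no effect and DMSO without agonist for full effect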
Target sequence (P51684 whole entry, looked up): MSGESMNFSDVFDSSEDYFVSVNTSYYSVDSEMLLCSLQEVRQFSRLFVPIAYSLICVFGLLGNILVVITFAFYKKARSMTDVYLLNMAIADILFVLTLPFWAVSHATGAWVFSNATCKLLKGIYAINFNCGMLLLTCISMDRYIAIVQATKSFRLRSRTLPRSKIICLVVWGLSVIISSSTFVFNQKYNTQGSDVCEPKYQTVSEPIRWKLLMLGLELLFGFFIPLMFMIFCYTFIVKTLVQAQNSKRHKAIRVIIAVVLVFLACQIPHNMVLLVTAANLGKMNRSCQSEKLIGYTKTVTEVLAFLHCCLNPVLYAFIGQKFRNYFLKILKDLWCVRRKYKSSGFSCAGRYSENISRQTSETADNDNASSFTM
APJ antag conf: APJ antagonists blocking beta-arrestin recruitment, confirmation, cell-based, luminescence, single concentration, uHTS hits | shares compounds with APJ antag | antagonist mode | inhibition, % at 20 µM | 950 compounds, 66% hits; in the data active means inhibition above about 50%
CXCR6 confirm: CXCR6 receptor antagonists, confirmation, cell-based, single concentration, beta-arrestin, luminescence | shares compounds with CXCR6 inh | CHO-K1 CXCR6 PathHunter beta-arrestin | inhibition, % at 20 µM | 700 compounds, 65% hits;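 active means mean inhibition over four retests above 40%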;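 further: receptor stimulated with 10 nM CXCL16 agonist; beta-galactosidase fragment complementation upon beta-arrestin recruitment to receptor; plate controls were CXCL16 plus DMSO for no effect and DMSO without CXCL16 for full effect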
Active calls of the source: *; nt = not tested or not shown.

SMILES | APJ antag | EBI2 antag | CXCR6 inh | APJ ag | CCR6 antag | APJ antag conf | CXCR6 confirm
Cc1c(NC2(C#N)CCCCC2)c(=O)n(-c2ccccc2)n1C | -15.5 | -5.0 | -2.4 | 0.9 | 3.1 | nt | nt
CCn1c(SCC(=O)NCC2CCCO2)nc2c([nH]c3ccccc32)c1=O (configuration not stated) | -17.2 | -16.2 | 0.0 | -7.0 | 6.9 | nt | nt
Cc1cc(NC(=O)CSc2ncnc3c2cnn3-c2cccc(Cl)c2)no1 | -1.9 | -2.8 | 1.2 | -0.8 | -2.8 | nt | nt
CN1C(=O)/C(=C/c2cc(N=Nc3ccccc3)ccc2O)SC1=S | 60.1* | 47.0* | 51.4* | -15.1 | 73.5* | 105.2* | nt
CC(C)Sc1ncc(S(=O)(=O)c2ccccc2)c(=O)[nH]1 | -28.4 | -6.2 | 3.4 | -0.6 | 8.2 | nt | nt
C/C(=N\O)c1ncc(C(F)(F)F)cc1Cl | 8.6 | 5.3 | -3.7 | 0.5 | -15.7 | nt | nt
COc1ccc(CCNc2ccncn2)cc1 | 22.9 | 2.1 | -2.5 | 0.7 | 8.9 | nt | nt
Cc1cc(OCC(=O)NCCc2c[nH]c3ccccc23)c2c(C)cc(=O)oc2c1 | -0.5 | 17.3 | -2.1 | -2.6 | 4.6 | nt | nt
Cc1ccc(/C=C2\SC(N3CCCC3)=NC2=O)cc1 | 3.9 | nt | nt | -1.2 | nt | nt | nt
Cc1ccc2[nH]c(C(=O)N3CCCCC3)cc2c1 | 18.8 | 32.4 | -13.6 | -0.4 | 10.6 | nt | nt
COc1ccc(NC(=O)CSc2nnc(-c3ccccn3)n2-c2ccccc2)cc1OC | 40.7* | -4.9 | -1.7 | -0.1 | -13.6 | -16.2 | nt
CCCCCC1CCC(c2n[nH]c(=S)n2C)CC1 (configuration not stated) | 40.6* | 34.2 | 32.0 | -7.5 | 42.5 | 78.2* | nt
CCc1cc2c(=O)[nH]c(-c3ccccn3)nc2s1 | 78.2* | 50.0* | 48.9* | -6.3 | 86.8* | 70.4* | 69.3*
Cn1nc([N+](=O)[O-])nc1Sc1cccc2cccnc12 | -3.9 | -6.3 | 43.5* | -2.3 | 38.0 | nt | 40.8*
CN(C(=O)c1cccn(Cc2ccccc2)c1=O)c1ccccc1 | -27.4 | -5.7 | 3.4 | -2.4 | -1.0 | nt | nt
Cc1ccc(-n2c(SCCN)nnc2-c2cccc(C)c2)cc1 | 41.6* | 17.6 | 44.5* | -7.9 | 59.8* | 70.2* | 48.8*
Cc1cccc(NC(=S)NNc2ncc(C(F)(F)F)cc2Cl)c1 | 53.6* | 22.0 | 52.3* | -2.3 | 90.6* | 89.3* | 52.5*
Oc1ccc(/C=N/Nc2ccnc3cc(Cl)ccc23)c(O)c1O | -53.9 | -7.1 | 2.1 | 6.8 | 39.4 | nt | nt
CCOc1ccc(Nc2ccc([N+](=O)[O-])c3nonc23)cc1 | 51.7* | 15.2 | 59.4* | -10.4 | 55.8* | 89.0* | 42.9*
CN1CCN(CC(=O)Nc2ccc([N+](=O)[O-])cc2Br)CC1 | -3.1 | -9.0 | -9.7 | -2.1 | 5.6 | nt | nt
N#Cc1ccc(OCC(O)CN2CCN(CC(O)COc3ccc(C#N)cc3)CC2)cc1 (configuration not stated) | 8.3 | 14.7 | 8.3 | 0.4 | -1.1 | nt | nt
CC(=O)Nc1cccc(C(=O)OCC(=O)c2ccc(S(=O)(=O)N3CCCCC3)cc2)c1 | 49.2* | -8.0 | 42.2* | -17.7 | 54.2* | 71.3* | 13.8
CCn1c(Cl)c(C=O)s/c1=N\S(=O)(=O)c1ccccc1 | 96.1* | 31.6 | 89.4* | -0.1 | 104.7* | 104.7* | 105.0*
CC(C)C[C@@H](CN1CCCC1CN1C(=S)NC[C@@H]1Cc1ccccc1)N1C[C@H](Cc2ccc(O)cc2)N(CCc2ccccc2)C1=S (some centres not stated) | nt | 21.5 | -0.3 | nt | nt | nt | nt
CCCOc1cccc(-c2cc(C(=O)N/N=C/c3cccnc3)c3ccccc3n2)c1 | -45.7 | 0.6 | 10.2 | 2.5 | -5.8 | nt | nt
SMILES | APJ antag | EBI2 antag | CXCR6 inh | APJ ag | CCR6 antag | APJ antag conf | CXCR6 confirm
COc1ccc(/C=C2/C(=O)N(c3ccccc3)N=C2C)cc1OC | 46.6* | 7.6 | 7.3 | 0.4 | 16.2 | 6.9 | nt
CCOC(=O)C1CCN(C(=O)c2cc(COc3ccc(F)cc3F)on2)CC1 | 11.2 | 1.6 | -3.6 | 0.0 | 6.0 | nt | nt
CC(=O)OCCCNc1cc(Sc2nc3ccccc3s2)c2nonc2c1[N+](=O)[O-] | 76.7* | 62.7* | 93.4* | -6.1 | 103.5* | 101.2* | 103.2*
NC(=O)CSc1nnc(-c2ccco2)n1-c1ccc(F)cc1 | nt | -5.2 | -2.1 | nt | nt | nt | nt
COc1cc(/C=C/c2ccc3cccc(O)c3n2)cc(OC)c1OC | 49.0* | 61.6* | 71.6* | -10.6 | 76.8* | 58.4* | 84.8*
CC(C)c1ccc(O)c(NC(=S)NC(=O)c2cccnc2)c1 | 58.6* | 21.8 | 59.5* | -9.8 | 69.4* | 83.7* | 67.4*
O=C1Nc2ccccc2C1=Nc1ccc(F)cc1 | 48.9* | 9.7 | 33.6 | -14.0 | 67.5* | 119.0* | nt
COc1ccc(OC)c(NC(=O)CSCc2cnn(-c3ccccc3)c2-n2cccc2)c1 | 10.5 | 14.9 | -2.7 | -4.2 | 12.9 | nt | nt
COc1cc(C2C(C#N)=C(N)Oc3n[nH]c(-c4cccnc4)c32)cc(Br)c1O (configuration not stated) | 56.3* | 11.5 | 46.4* | -7.8 | 64.6* | 75.5* | 51.6*
COc1ccc([C@H]2CC(=O)C=C(c3cccc(OC(F)(F)F)c3)C2)cc1 | -5.7 | 6.6 | 7.4 | -0.6 | 10.6 | nt | nt
Cc1cc(C(=O)N2CCN(Cc3ccccc3)CC2)ccc1[N+](=O)[O-] | -3.2 | 24.4 | -1.2 | -3.5 | 13.4 | nt | nt
Fc1ccc(Sc2nc(-c3ccccc3)nnc2C(F)(F)F)cc1 | 34.4 | 22.0 | 44.6* | -5.7 | 50.1* | nt | 63.2*
CC(=O)NS(=O)(=O)c1ccc(Nc2ccc([N+](=O)[O-])c3nonc23)cc1 | 44.9* | 13.5 | 50.6* | -8.1 | 55.0* | 101.2* | 47.2*
O=C1NC[C@H](c2ccccc2)OC(=O)[C@@H](Cc2ccc(F)cc2)CC/C=C/C[C@@H]1CC(=O)N(CCO)Cc1ccccc1 | nt | 23.6 | 55.1* | nt | 61.8* | nt | 45.0*
Cc1ccc(NC(=O)CN(C)C(=O)c2cccc(Br)c2)cc1 | 9.8 | -9.6 | 8.1 | -4.4 | 12.3 | nt | nt
O=C(c1cc2c(s1)CCCC2)N1CCN(c2ccccc2)CC1 | -1.6 | 1.3 | -0.2 | -2.4 | 4.0 | nt | nt
COc1ccc(CC(=O)OCC(=O)c2ccc(S(=O)(=O)N3CCCCC3)cc2)cc1 | 71.4* | 7.3 | 48.3* | -10.7 | 64.8* | 70.2* | 23.7
O=C1OCCC1Sc1nnc(-c2ccccc2Br)n1Cc1ccccc1 (configuration not stated) | 1.5 | 0.6 | -3.9 | -2.1 | 6.1 | nt | nt
